ChEMBL document CHEMBL4765452, “Discovery of (E)-N-(4-methyl-5-(3-(2-(pyridin-2-yl)vinyl)-1H-indazol-6-yl)thiazol-2-yl)-2-(4-methylpiperazin-1-yl)acetamide (IHMT-TRK-284) as a novel orally available type II TRK kinase inhibitor capable of overcoming multiple resistant mutants” (Eur J Med Chem, 2020)

Tests used:
[1] = molecular target: High affinity nerve growth factor receptor (Homo sapiens, UniProt P04629); test: Inhibition of LMNA fused TRKA (unknown origin) transfected in mouse BAF3 cells assessed as growth inhibition after 72 hrs by CCK8 assay; assay type: cell-based
[2] = molecular target: BDNF/NT-3 growth factors receptor (Homo sapiens, UniProt Q16620); test: Inhibition of human TRKB by Z-LYTE or ADP-Glo assay
How it was run: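 Purified kinase proteins tested biochemically in Z'LYTE or ADP-Glo format.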

[3] = test system: KM12-Luc; test: Induction of apoptosis in human KM-12-LUC cells assessed as increase in cleaved PARP level after 24 hrs by Western blot analysis; assay type: functional, cell-based; conditions: dose 0.01-10 µM
How it was run: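 KM-12-LUC cells cultured in RPMI 1640 with 10% FBS and 1% penicillin/streptomycin at 37 °C, 5% CO2. Serially diluted compound added for 24 h. Apoptosis read by western blot for PARP cleavage, with β-actin as loading control.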

[4] = AUC (0 to t) in mouse at 1 mg/kg, iv; assay type: ADME, organism-based; design: dose 1 mg/kg; conditions: in vivo
How it was run: (§1)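 Intravenous and oral arms were run in parallel in each species (mice, Sprague Dawley rats, beagle dogs). Exposure is reported as AUC0-t in ng/mL·h.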

[5] = Tmax in mouse at 1 mg/kg, iv; assay type: ADME, organism-based; conditions: in vivo
How it was run: (§2)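 Single-dose PK in mice, Sprague Dawley rats and beagle dogs, given i.v. (1 mg/kg) or p.o. (10 mg/kg mice and rats; 5 mg/kg dogs). AUC0-t, T1/2, Tmax and oral bioavailability (F) derived from plasma profiles.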

[6] = AUC (0 to t) in Sprague-Dawley rat at 1 mg/kg, iv; assay type: ADME, organism-based; design: dose 1 mg/kg; conditions: in vivo; how it was run: as §1
[7] = AUC (0 to t) in Sprague-Dawley rat at 10 mg/kg, po; assay type: ADME, organism-based; design: dose 10 mg/kg; conditions: in vivo; how it was run: as §1
[8] = Tmax in Sprague-Dawley rat at 1 mg/kg, iv; assay type: ADME, organism-based; conditions: in vivo; how it was run: as §2
[9] = Tmax in Sprague-Dawley rat at 10 mg/kg, po; assay type: ADME, organism-based; conditions: in vivo; how it was run: as §2
[10] = Apparent volume of distribution in Sprague-Dawley rat at 10 mg/kg, po; assay type: ADME, organism-based; conditions: in vivo
[11] = Tmax in Beagle dog at 5 mg/kg, po; assay type: ADME, organism-based, Canis lupus familiaris; conditions: in vivo; how it was run: as §2
[12] = Apparent clearance in Beagle dog at 5 mg/kg, po; assay type: ADME, organism-based, Canis lupus familiaris; conditions: in vivo, read-out: CLz/F (converted)
[13] = test system: BaF3; test: Antitumor activity against mouse BAF3 cells harboring TEL fused TRKC allografted in nude mouse assessed as tumor growth inhibition at 80 mg/kg, po administered once daily for 10 days relative to control; assay type: functional; conditions: 240 h, time 10 day, read-out: TGI
How it was run: (§3)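 Nu/nu mice given 1 million BaF3 cells (TEL-TRKA, TEL-TRKB, TEL-TRKC, LMNA-TRKA-F589L or LMNA-TRKA-G667S) in DMEM, 1:1 with matrigel, injected subcutaneously into the right flank; oral gavage began at 200–400 mm³, 5 mice per group, compound in 0.5% methylcellulose/0.4% Tween 80 in ddH₂O, 10 days; tumor volume [(W²×L)/2] and body weight recorded daily; TGI versus vehicle.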

[14] = test system: BaF3; test: Antitumor activity against mouse BAF3 cells harboring LMNA fused TRKA-F589L mutant allografted in nude mouse assessed as tumor growth inhibition at 80 mg/kg, po administered once daily for 10 days relative to control; assay type: functional; conditions: 240 h, time 10 day, read-out: TGI; how it was run: as §3
[15] = test system: BaF3; test: Antitumor activity against mouse BAF3 cells harboring TEL fused TRKB allografted in nude mouse assessed as tumor growth inhibition administered orally once daily for 10 days; assay type: functional, cell-based; conditions: dose 40-80 mg/kg/day, time 10.0 day; how it was run: as §3
[16] = Toxicity in mouse xenografted with mouse BAF3 cells harboring TEL fused TRKC assessed as effect on body weight at 40 to 80 mg/kg, po administered once daily for 10 days; assay type: organism-based; conditions: in vivo, 240 h, dose 40-80 mg/kg/day, time 10 day
How it was run: (§4)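 nu/nu mice were given subcutaneous right-flank implants in 1:1 DMEM/matrigel: 1 million BaF3 fusion cells or 5 million KM-12-LUC cells. Oral gavage started at 150–200 mm3 (xenograft) or 200–400 mm3 (allograft). Dosing used 40 or 80 mg/kg in HKI vehicle (0.5% methylcellulose/0.4% Tween 80 in ddH2O), with 5 mice per group. Body weight was recorded daily and behaviour observed.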

[17] = Toxicity in mouse xenografted with mouse BAF3 cells harboring […] TRKA-F589L mutant assessed as effect on body weight at 40 to 80 mg/kg, po administered once daily for 10 days; assay type: organism-based; conditions: in vivo, 240 h, dose 40-80 mg/kg/day, time 10 day; how it was run: as §4

High affinity nerve growth factor receptor, sequence (P04629 33-796 limits assumed): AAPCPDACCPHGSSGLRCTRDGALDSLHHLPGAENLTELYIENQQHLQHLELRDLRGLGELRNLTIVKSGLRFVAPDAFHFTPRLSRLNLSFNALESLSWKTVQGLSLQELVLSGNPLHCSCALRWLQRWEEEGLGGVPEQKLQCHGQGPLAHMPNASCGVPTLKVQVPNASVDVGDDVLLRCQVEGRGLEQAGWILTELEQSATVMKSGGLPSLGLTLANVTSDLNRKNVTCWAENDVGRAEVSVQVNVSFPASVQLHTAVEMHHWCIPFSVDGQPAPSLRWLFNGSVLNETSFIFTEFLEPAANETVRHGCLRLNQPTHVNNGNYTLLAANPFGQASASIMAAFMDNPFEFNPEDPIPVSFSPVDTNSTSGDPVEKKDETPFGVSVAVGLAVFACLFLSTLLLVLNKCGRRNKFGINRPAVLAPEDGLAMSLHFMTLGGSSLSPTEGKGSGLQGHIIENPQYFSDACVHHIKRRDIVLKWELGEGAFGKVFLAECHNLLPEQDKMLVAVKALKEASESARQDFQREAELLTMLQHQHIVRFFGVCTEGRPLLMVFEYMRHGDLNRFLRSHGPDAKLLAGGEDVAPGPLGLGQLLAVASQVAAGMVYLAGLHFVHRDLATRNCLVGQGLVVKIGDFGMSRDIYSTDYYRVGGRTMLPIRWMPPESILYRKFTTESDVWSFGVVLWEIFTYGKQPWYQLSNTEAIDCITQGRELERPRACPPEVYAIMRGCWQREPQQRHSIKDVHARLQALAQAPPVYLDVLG
BDNF/NT-3 growth factors receptor, sequence (Q16620 whole entry): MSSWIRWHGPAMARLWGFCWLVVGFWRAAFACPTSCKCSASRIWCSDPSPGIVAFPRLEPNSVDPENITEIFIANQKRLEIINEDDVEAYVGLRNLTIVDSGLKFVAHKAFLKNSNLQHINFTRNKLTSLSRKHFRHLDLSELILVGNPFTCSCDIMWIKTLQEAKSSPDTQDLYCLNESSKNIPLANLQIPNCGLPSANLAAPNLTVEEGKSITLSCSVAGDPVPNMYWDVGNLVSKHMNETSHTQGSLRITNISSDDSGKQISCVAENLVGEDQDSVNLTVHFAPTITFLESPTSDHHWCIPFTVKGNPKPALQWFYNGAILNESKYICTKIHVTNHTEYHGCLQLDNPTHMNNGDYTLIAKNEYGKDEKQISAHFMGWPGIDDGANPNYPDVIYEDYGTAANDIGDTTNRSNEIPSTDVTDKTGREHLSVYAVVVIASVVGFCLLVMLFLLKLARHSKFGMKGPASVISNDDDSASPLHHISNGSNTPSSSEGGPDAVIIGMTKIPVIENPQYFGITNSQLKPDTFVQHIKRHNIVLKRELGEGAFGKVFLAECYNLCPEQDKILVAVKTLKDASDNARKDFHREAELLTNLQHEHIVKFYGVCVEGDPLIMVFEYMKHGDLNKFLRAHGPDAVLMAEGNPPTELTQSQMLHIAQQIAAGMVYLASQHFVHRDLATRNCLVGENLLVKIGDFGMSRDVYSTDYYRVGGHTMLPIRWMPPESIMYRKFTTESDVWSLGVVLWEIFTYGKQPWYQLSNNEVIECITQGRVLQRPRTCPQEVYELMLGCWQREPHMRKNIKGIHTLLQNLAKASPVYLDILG

Cc1nc(NC(=O)CN2CCN(C)CC2)sc1-c1ccc2c(/C=C/c3ccccn3)n[nH]c2c1
GI50 [1]: 7 nM | IC50 [2]: 0.71 nM | Activity [3]: Dose-dependent effect | AUC(0-t) [4]: 748 ng·h/mL | Tmax [5]: 1.98 min | AUC(0-t) [6]: 393 ng·h/mL | AUC(0-t) [7]: 952 ng·h/mL | Tmax [8]: 1.8 min | Tmax [9]: 4.7 h | Vz [10]: 37.364 L/kg | Tmax [11]: 4.3 h | CL/F [12]: 140 mL/min/kg | inhibition in vivo at 80 mg/kg/day [13]: 57.5% | inhibition in vivo at 80 mg/kg/day [14]: 87.7% | Activity [15]: Dose-dependent effect | Activity [16]: Non-Toxic | Activity [17]: Non-Toxic
